Screens: PubChem BioAssay, Broad Institute
GSK3B inh: human GSK3beta kinase inhibitors, primary screen, biochemical, cell-free homogeneous, HTS; GST-GSK3beta kinase, ADP-Glo luminescence, 60 min; hits give low values; activity score (negative = inhibition), % at 10 µM; 0.038% of 300,000 active;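 active = more than half of replicate wells score below -50%, meaning over 50% inhibition versus plate controls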;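 note: 0% = median DMSO wells and -100% = median GW8510 positive control wells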
Target sequence (P49841 whole entry, looked up): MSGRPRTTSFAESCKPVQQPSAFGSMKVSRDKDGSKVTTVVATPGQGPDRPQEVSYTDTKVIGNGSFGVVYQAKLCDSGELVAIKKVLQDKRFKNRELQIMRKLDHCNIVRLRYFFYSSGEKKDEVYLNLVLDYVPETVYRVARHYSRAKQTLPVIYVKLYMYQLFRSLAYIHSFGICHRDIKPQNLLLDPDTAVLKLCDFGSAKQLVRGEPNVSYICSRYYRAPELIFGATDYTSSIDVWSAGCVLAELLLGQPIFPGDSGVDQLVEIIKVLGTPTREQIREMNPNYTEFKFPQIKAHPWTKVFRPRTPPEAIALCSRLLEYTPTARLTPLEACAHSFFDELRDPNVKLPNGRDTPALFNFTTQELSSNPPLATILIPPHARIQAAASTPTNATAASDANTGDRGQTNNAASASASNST
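Test system: GST-tagged human GSK3beta kinase, cell-free; evaluation: activity score scaled between in-plate DMSO and GW8510 controls; measured by: ADP-Glo luminescence; incubation: 60 min reaction, RT; benchmarks: DMSO and 20 µM GW8510; reagent: peptide substrate plus 25 µM ATP (final); medium: Tris/MgCl2 kinase buffer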
Dyrk1A ADPGlo: rat Dyrk1A kinase inhibitors, primary screen, biochemical, single point, plate reader. Dual specificity tyrosine-phosphorylation-regulated kinase 1A (Rattus norvegicus), Q63470. ADP-Glo luminescence, NFATc1 peptide. inhibition, % at 12.5 µM. 0.43% of 310,000 active. AID 504441, 2011; in the data active = inhibition above about 50%;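 note: plate controls were vehicle with enzyme for no effect and no enzyme for full effect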
GSK3A inh: blockers of GSK3A enzyme activity – biochemical, luminescence, cell-free homogeneous, HTS, primary screen. 0.1% of 320,000 active. Glycogen synthase kinase-3 alpha (Homo sapiens), P49840. AID 2650, 2010. GSK-3 alpha kinase, ADP-Glo luminescence, 60 min. inhibition, % at 10 µM;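 active = more than half of replicates show inhibition above 20%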;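 note: GST-tagged GSK-3 alpha with peptide substrate and 25 µM ATP; 0% = DMSO neutral wells and 100% = GW8510 positive control wells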
STK33 inh: inhibitors of purified STK33 kinase, primary screen, biochemical, ADP-Glo luminescence, homogeneous, cell-free. Serine/threonine-protein kinase 33 (Homo sapiens), Q9BYT3. MBP phosphorylation. inhibition, % at 10 µM. 0.073% of 320,000 active;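 active = inhibition at or above 25%, using the most active replicate where run in duplicate; inactive = inhibition below 25%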
ADP-Glo artifact: ADP-Glo luciferase interference without Dyrk1A, dose response, artefact control for Dyrk1A inhibitor project, biochemical, luminescence, cherry-pick, set 02; AC50, µM (series often up to 12 µM), for inactives: at the highest dose activity change, negative = inhibition; shares compounds with Dyrk1A ADPGlo; 1,300 tested, under 10 active; AID 588348, 2011; ADP-Glo luciferase artifact assay, no Dyrk1A;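 active = fitted half-maximal dose AC50 no more than ten times the top valid tested dose, with luminescence dropping as dose rises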
Active calls of the source: *; / = not tested or not shown; ! = a repeat was not active. This excerpt belongs to a sample that is enriched for hits.

SMILES | GSK3B inh | Dyrk1A ADPGlo | GSK3A inh | STK33 inh | ADP-Glo artifact
COc1cc2c(C#N)c(N3CCCC3)nc(N)c2c(N)n1 | -5.7 | 52.7*! | 5.4 | -0.1 | 12.4%
COc1ccc(C2C3=C(CCCC3=O)Nc3n[nH]c(C)c32)cc1OC (stereo not drawn) | 1.0 | 2.9 | 9.7 | 0.9 | /
CCCn1c(NC(=O)c2ccccc2)nc2ccccc21 | -2.5 | -3.0 | -1.3 | 12.8 | /
COc1ccc2cc3cc(C(=O)NCC4CCCO4)oc3nc2c1 (stereo not drawn) | 2.2 | 54.4* | 3.0 | 1.1 | 9.9%
CC1(C)Cc2c(sc3c2C2=NCCN2C=N3)CS1 | -4.7 | 7.7 | 54.1* | -1.3 | /
O=C(CCNC(=O)c1ccc([N+](=O)[O-])cc1)NCCc1ccccc1 | / | -3.9 | -0.5 | -1.6 | /
Oc1ccc(-c2nnc(SCc3ccccc3)o2)cc1 | / | 44.7 | 18.7 | -0.6 | /
O=C1[C@@H]2Cc3c([nH]c4ccccc34)C(c3cccc([N+](=O)[O-])c3)N2C(=O)CN1C1CCN(Cc2ccccc2)CC1 (stereo partly drawn) | -2.2 | -5.9 | -4.7 | 0.5 | /
Nc1ccc2nc(-c3cccnc3)[nH]c2c1 | -3.5 | -4.1 | 1.7 | 5.2 | /
COc1ccc(C(=O)NCC2CCCO2)cc1 (stereo not drawn) | 1.4 | 1.4 | -2.0 | 0.0 | /
CCN(CC(=O)NCc1ccc(F)cc1)C(=O)C(C)Oc1cccc(Cl)c1 (stereo not drawn) | / | -0.5 | -1.0 | -1.4 | /
NC1=NC(=O)/C(=C\c2ccc(O)c([N+](=O)[O-])c2)S1 | -6.9 | 79.2* | 13.0 | 19.1 | 9.0%
Cc1ccc(C(=O)OCC(=O)NC(C)c2ccccc2)s1 (stereo not drawn) | / | 2.7 | -2.6 | -0.7 | /
O=C1NC(=S)S/C1=C/c1ccc(OC(=O)c2ccco2)cc1 | 1.7 | 70.8* | -2.1 | 3.0 | 9.7%
Oc1[nH]c2ccc(Br)cc2c1N=NC(=S)N1CCOCC1 | -8.6 | 63.4* | 2.5 | 3.3 | 9.4%
Cc1ccccc1C(=O)N[C@H](C(=O)OCC(=O)NC1CC1)C(C)C | / | / | -1.9 | -0.9 | /
O=C(Nc1cccnc1)c1ccc(Br)s1 | 5.1 | 9.7 | -0.1 | 1.4 | /
O=C(COc1ccccc1[N+](=O)[O-])N/N=C/c1ccncc1 | 0.0 | 5.7 | 4.5 | 0.2 | /
C=CC(=O)N(CCC)C(c1ccccc1)c1ccccc1OC (stereo not drawn) | 1.1 | 14.9 | -1.7 | -1.1 | /
N#Cc1c(C(F)(F)F)cc(-c2cccc(Cl)c2)[nH]c1=O | 4.3 | 54.2* | 0.2 | 1.9 | 8.0%
N#C/C(=C/c1ccc(O)cc1)C(=O)NCc1ccc(Cl)cc1 | -1.0 | 2.7 | -1.0 | -1.4 | /
O=C1CC(c2ccc(O)c(O)c2)Oc2c1ccc(O)c2O (stereo not drawn) | / | 33.7 | 8.5 | 4.9 | /
Cc1ccccc1-n1ccnc1SCC(=O)Nc1cccc(S(=O)(=O)NC2=NCCC2)c1 | / | -0.6 | -2.5 | -1.0 | /
Nc1ccccc1-c1nnc(SCC(=O)Nc2ccccc2OC(F)F)[nH]c1=O | / | / | -4.8 | -0.8 | /
Cc1ccc([N+](=O)[O-])cc1N | 0.4 | -1.2 | -2.6 | / | /
SMILES | GSK3B inh | Dyrk1A ADPGlo | GSK3A inh | STK33 inh | ADP-Glo artifact
CC(C)(C)NC(=O)C(=O)NC(=O)c1c(F)cccc1Cl | -3.0 | 63.2* | -0.6 | -1.4 | 9.0%
CCc1ccc(-c2cnc3nc[nH]c(=O)c3n2)cc1 | 0.8 | 4.0 | 0.2 | 0.0 | /
C[C@]12c3[nH]c4cc(-c5ccco5)ccc4c3CCN1C(=O)[C@@H](CC(=O)NCC13CC4CC(CC(C4)C1)C3)C[C@@H]2C(=O)N1CCOCC1 | / | -2.7 | / | / | /
CCOC(=O)c1cnc2ccc(C)cc2c1Nc1ccc(N2CCOCC2)cc1 | 0.3 | 60.8* | 4.2 | 5.3 | 8.3%
Cc1ccsc1C1C2=C(CC(C)(C)CC2=O)Nc2ncnn21 (stereo not drawn) | -0.2 | 4.4 | 62.7* | -0.7 | /
Nc1nonc1-n1nnc(C(=O)N/N=C/c2ccccc2F)c1CN1CCOCC1 | -33.8 | 1.8 | 8.8 | -0.5 | /
Cc1noc(NS(=O)(=O)c2ccc(NC(=O)c3oc4ccc(Cl)cc4c3C)cc2)c1C | 2.7 | 64.3* | -1.9 | 0.9 | 10.2%
O=C(Nc1cccc(-c2nc3cccnc3s2)c1)c1ccc(Cl)nc1 | -1.7 | 4.7 | -2.6 | -1.3 | /
CCC1(C)NC(=O)N(CC(=O)Nc2sc3c(c2C(N)=O)CCC3)C1=O (stereo not drawn) | -32.8 | 48.1 | 58.3* | 2.0 | /
Cc1ccccc1C(=O)N1CCC(C(=O)N(C)CC(=O)Nc2cccc(F)c2)CC1 | 2.3 | -1.5 | -2.0 | -0.8 | /
O=C1CC(c2ccc(O)cc2)Oc2cc(O)cc(O)c21 (stereo not drawn) | 1.2 | 20.8 | 10.1 | 4.5 | /
COc1cc(/C=C/C(=O)NCC2CCCCC2)cc(OC)c1OC | 1.2 | -2.4 | -0.6 | -1.0 | /
O=C(COc1ccc(Cl)cc1)N1CCN(C(=O)c2ccccc2F)CC1 | 0.0 | -4.2 | -0.1 | -0.8 | /
CCC(=O)Nc1c(C#N)c2nc3ccccc3nc2n1-c1ccccc1C | -5.0 | 55.0* | 13.6 | 0.3 | 8.3%
Cc1ccc(SCC(=O)Nc2ccc3c(c2)C(=O)NC3=O)cc1 | -49.2 | 1.0 | 3.9 | 2.6 | /
CCOCCCNC(=O)C1CCCN(S(=O)(=O)c2ccc(-n3cnnn3)cc2)C1 (stereo not drawn) | 2.3 | -4.8 | -1.0 | -1.5 | /
O=C1C2C(c3ccccc3)CC=CC2[C@H](c2ccoc2)N1Cc1ccccc1 (stereo partly drawn) | -0.6 | 59.9* | -0.3 | -0.5 | 11.0%
CC(=O)Nc1nc(-c2ccc3c(c2)OCO3)cs1 | 1.0 | 57.5* | -0.7 | 0.8 | 10.3%
COc1cccc(/C=C2\Oc3ccc(O)cc3C2=O)c1O | -2.1 | 50.1* | 9.1 | 7.2 | -1.8%
CCCCn1c(NCCO)nc2ccccc21 | 2.3 | 57.8* | 1.2 | -2.4 | 11.2%
COc1ccc2c(Cl)c(C(N)=O)sc2c1 | 2.4 | 84.0* | 0.8 | 3.1 | 8.5%
N=C(N)N=Nc1c(O)[nH]c2ccc(Br)cc12 | -34.2 | 62.6* | -1.8 | -1.0 | 8.3%
CCOc1ccc(C(C)NC(=O)c2cc(=O)[nH]c3ccccc23)cc1OCC (stereo not drawn) | -1.3 | -1.6 | -0.6 | -0.9 | /
O=c1c(-c2c(O)cc(O)c3c2O[C@H](c2ccc(O)cc2)CC3)c(-c2ccc(O)cc2)oc2cc(O)cc(O)c12 | / | 34.9 | 0.8 | 25.3* | /
C[N+](C)(CCOc1ccccc1)Cc1ccccc1 | / | 68.9* | / | / | 11.1%
c1ccc2c3c([nH]c2c1)-c1[nH]ncc1CC3 | -0.3 | 55.7* | 36.4 | 32.1* | 9.8%
N=c1oc2cc(O)ccc2cc1C(=O)Nc1ccc(F)cc1 | 2.2 | 53.3* | -0.4 | 2.4 | 8.7%
Cc1ccc(-c2nc3n(n2)Cc2ccccc2-3)cc1 | 1.3 | 8.1 | 1.6 | 2.6 | /
O=C(O)c1cccc(N2C(=O)c3cc([N+](=O)[O-])cc4cc([N+](=O)[O-])cc(c34)C2=O)c1 | -9.2 | 3.1 | 8.1 | 4.7 | /
